Measured values reported in ChEMBL document CHEMBL2406946 (Bioorg Med Chem, 2013).

Columns and labels:
[1] = biological target: Aldo-keto reductase family 1 member B1 (Bos taurus, UniProt P16116); experiment: Inhibition of bovine lens aldose reductase using DL-glyceraldehyde as substrate assessed as NADPH oxidation measured for 10 mins by spectrophotometric analysis
Summary of the method: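 Aldose reductase isolated from bovine lens (enzyme at 750 µg/mL protein) in 50 mM PBS pH 6.2 with β-mercaptoethanol, Li2SO4 and NADPH, compounds across a 0.1–10 range. Reaction started with DL-glyceraldehyde. Fall in NADPH absorbance at 340 nm followed for 10 min.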

[2] = biological target: Aldo-keto reductase family 1 member B1 (Bos taurus) (UniProt P16116); experiment: Ratio of 4-(5-hydroxy-4-oxo-2-phenyl-4H-chromen-7-yloxy)butyl nitrate IC50 to compound IC50 for bovine lens aldose reductase
[3] = Induction of nitric oxide release at 10^-4 M after 1 hr by Griess assay in presence of L-cysteine relative to control; format: physicochemical; details: 100 µM
Summary of the method: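 Thiol-triggered NO release: compounds at final 10^-4 M incubated 1 h at 37 °C with L-cysteine. 1 mL of mixture treated with Griess reagent (sulfanilamide, N-naphthylethylenediamine dihydrochloride, phosphoric acid), held 10 min at room temperature, absorbance read at 540 nm. Percent NO released relative to a theoretical maximum of 1 mol NO/mol compound. Sodium nitroprusside served as positive control.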

[4] = biological target: Aldo-keto reductase family 1 member B1 (Bos taurus) (UniProt P16116); experiment: Ratio of quercetin IC50 to compound iC50 for bovine lens aldose reductase

Row | SMILES | IC50 [1] [nM] | Ratio IC50 [2] | Activity [3] [%] | Ratio IC50 [4]
1 | CCOc1cc(O)c2c(=O)cc(-c3ccc4c(c3)OCCO4)oc2c1 | 1190 |  |  | 
2 | CCCCCCOc1cc(O)c2c(=O)cc(-c3ccc(O)c(O)c3)oc2c1 | 1810 |  |  | 
3 | O=c1cc(-c2ccc3c(c2)OCCO3)oc2cc(OCCCCO[N+](=O)[O-])cc(O)c12 | 127 | 2.3 | 2.813 | 
4 | O=c1cc(-c2ccc(O)c(O)c2)oc2cc(OCCO[N+](=O)[O-])cc(O)c12 | 168 |  | 1.07 | 
5 | O=C(COc1cc(O)c2c(=O)cc(-c3ccc4c(c3)OCCO4)oc2c1)OCCO[N+](=O)[O-] | 445 |  | 1.018 | 
6 | O=c1cc(-c2ccc3c(c2)OCCO3)oc2cc(OCCO[N+](=O)[O-])cc(O)c12 | 99 |  | 2.111 | 28.5
7 | O=c1cc(-c2ccc(O)c(O)c2)oc2cc(OCCCCCCO[N+](=O)[O-])cc(O)c12 | 491 |  | 4.637 | 
8 | CCCCCCOc1cc(O)c2c(=O)cc(-c3ccc4c(c3)OCCO4)oc2c1 | 1710 |  |  | 
9 | CCCCOc1cc(O)c2c(=O)cc(-c3ccc(O)c(O)c3)oc2c1 | 769 |  |  | 
10 | CCCCCCOC(=O)COc1cc(O)c2c(=O)cc(-c3ccc4c(c3)OCCO4)oc2c1 | 2830 |  |  | 
11 | CCOC(=O)COc1cc(O)c2c(=O)cc(-c3ccc4c(c3)OCCO4)oc2c1 | 506 |  |  | 
12 | O=c1cc(-c2ccc3c(c2)OCCO3)oc2cc(OCCCCCCO[N+](=O)[O-])cc(O)c12 | 445 |  | 1.328 | 
13 | O=C(COc1cc(O)c2c(=O)cc(-c3ccc4c(c3)OCCO4)oc2c1)OCCCCCCO[N+](=O)[O-] | 1300 |  | 1.14 | 
14 | O=c1cc(-c2ccc(O)c(O)c2)oc2cc(O)cc(O)c12 [LUTEOLIN] | 754 |  |  | 
15 | CCCCOC(=O)COc1cc(O)c2c(=O)cc(-c3ccc4c(c3)OCCO4)oc2c1 | 523 |  |  | 
16 | CCOc1cc(O)c2c(=O)cc(-c3ccc(O)c(O)c3)oc2c1 | 604 |  |  | 
17 | CCCCOc1cc(O)c2c(=O)cc(-c3ccc4c(c3)OCCO4)oc2c1 | 1250 |  |  | 
18 | O=c1cc(-c2ccc(O)c(O)c2)oc2cc(OCCCCO[N+](=O)[O-])cc(O)c12 | 472 |  | 2.345 | 
19 | O=C(COc1cc(O)c2c(=O)cc(-c3ccc4c(c3)OCCO4)oc2c1)OCCCCO[N+](=O)[O-] | 491 |  | 1.351 | 
